Several values for one entry are separate records, joined by “and”; a condition that tells them apart may be missing. Identical values can stand only once. Like-named read-outs stand apart in the source and are kept apart here. Bounds are passed on as bounds.

Consider four compounds from publication PMC7395825 (OncoTargets and therapy, 2020).

Data set [1] has as its system DLD-1 cancer cells. As to the kind of experiment: MTT assay, in vitro antiproliferative activity, DLD-1. Type of data set: cell-based, human. The conditions noted are these: for TGI (total 100% growth inhibition): DLD-1, MTT, 48 hours of drug exposure; for GI50 / IC50: Homo sapiens, DLD-1, 48 h; for GI50: read-out: GI50 (50% growth inhibition); for IC50: read-out: IC50 (half maximal cytotoxic concentration). The essentials: (§1)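 Cells kept in ATCC-recommended medium with 10% FBS and 1% penicillin/streptomycin at 37°C, 5% CO2, seeded at 8×10^3 cells/well. After 24 h, exposed 48 h to test compound (DMSO stock 15 mM) at seven concentrations across 1–100 μM. Medium renewed, MTT added for 3 h, formazan dissolved in DMSO, absorbance read at 540 nm. […] Triplicate.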
(Tetrazolium dyes change colour on reduction, which living cells bring about.)

The test system of data set [2] is HT-29 cancer cells. As to the kind of experiment: MTT assay, in vitro antiproliferative activity, HT-29. Format: cell-based, human. To be noted: for TGI (total 100% growth inhibition): HT-29, MTT, 48 hours of drug exposure, unit given; for GI50 / IC50: Homo sapiens, HT-29, 48 h; for GI50: read-out: GI50 (50% growth inhibition); for IC50: read-out: IC50 (half maximal cytotoxic concentration). The essentials:
as §1

Another data set has as its system LoVo cancer cells. The experiment in a line: MTT assay, in vitro antiproliferative activity, LoVo. Type of data set: cell-based. To be noted: Homo sapiens, 48 h; for GI50: read-out: GI50 (50% growth inhibition); for IC50: read-out: IC50 (half maximal cytotoxic concentration). The essentials: as §1
Data set [3] is described as follows: MTT assay, normal lung cells. Format: cell-based, human. To be noted: human, MRC5 normal lung cells. In a few lines: as §1
For data set [4], the system named is healthy lung (MRC5) cells. The experiment in a line: MTT assay, normal lung cells. Format: cell-based, human. The conditions noted are these: for GI50: Homo sapiens, MRC5, 48 h, read-out: GI50 (50% growth inhibition); for Selectivity: GI50, TGI and IC50 values, MRC5 cells versus cancer cell lines: MRC5 versus DLD-1, HT-29, LoVo. The essentials:
as §1

Data set [5] has as its system DLD-1 cancer cells. The experiment in a line: Flow cytometric analysis of apoptosis. Type of data set: cell-based, human. The conditions noted are these: DLD-1, at IC50 concentration (KA39 9 μM, etoposide 27 μM). In general terms: In flow cytometry, cells or beads pass a laser one at a time.
Data set [6] has as its system HT-29 cancer cells. As to the kind of experiment: Flow cytometric analysis of cell cycle growth arrest. Type of data set: cell-based, human. In a few lines:
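HT-29 cells seeded in 6-well plates and grown 24 h at 37°C, 5% CO2. Medium renewed, then cells exposed to test compound for 24 h or 48 h at the stated levels, with untreated and etoposide-treated parallels. Cells trypsinised, washed and lysed in nuclei extraction buffer for 15 min in the dark. DNA stained with PI/RNase solution for 30–60 min in the dark. Flow cytometry, 1×10^4 events per sample, triplicate.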

The target in a further data set is topoisomerase II (Homo sapiens, UniProt P11388). The experiment in a line: DNA topoisomerase II assay. Type of data set: biochemical.
topoisomerase II, sequence (P11388 whole entry): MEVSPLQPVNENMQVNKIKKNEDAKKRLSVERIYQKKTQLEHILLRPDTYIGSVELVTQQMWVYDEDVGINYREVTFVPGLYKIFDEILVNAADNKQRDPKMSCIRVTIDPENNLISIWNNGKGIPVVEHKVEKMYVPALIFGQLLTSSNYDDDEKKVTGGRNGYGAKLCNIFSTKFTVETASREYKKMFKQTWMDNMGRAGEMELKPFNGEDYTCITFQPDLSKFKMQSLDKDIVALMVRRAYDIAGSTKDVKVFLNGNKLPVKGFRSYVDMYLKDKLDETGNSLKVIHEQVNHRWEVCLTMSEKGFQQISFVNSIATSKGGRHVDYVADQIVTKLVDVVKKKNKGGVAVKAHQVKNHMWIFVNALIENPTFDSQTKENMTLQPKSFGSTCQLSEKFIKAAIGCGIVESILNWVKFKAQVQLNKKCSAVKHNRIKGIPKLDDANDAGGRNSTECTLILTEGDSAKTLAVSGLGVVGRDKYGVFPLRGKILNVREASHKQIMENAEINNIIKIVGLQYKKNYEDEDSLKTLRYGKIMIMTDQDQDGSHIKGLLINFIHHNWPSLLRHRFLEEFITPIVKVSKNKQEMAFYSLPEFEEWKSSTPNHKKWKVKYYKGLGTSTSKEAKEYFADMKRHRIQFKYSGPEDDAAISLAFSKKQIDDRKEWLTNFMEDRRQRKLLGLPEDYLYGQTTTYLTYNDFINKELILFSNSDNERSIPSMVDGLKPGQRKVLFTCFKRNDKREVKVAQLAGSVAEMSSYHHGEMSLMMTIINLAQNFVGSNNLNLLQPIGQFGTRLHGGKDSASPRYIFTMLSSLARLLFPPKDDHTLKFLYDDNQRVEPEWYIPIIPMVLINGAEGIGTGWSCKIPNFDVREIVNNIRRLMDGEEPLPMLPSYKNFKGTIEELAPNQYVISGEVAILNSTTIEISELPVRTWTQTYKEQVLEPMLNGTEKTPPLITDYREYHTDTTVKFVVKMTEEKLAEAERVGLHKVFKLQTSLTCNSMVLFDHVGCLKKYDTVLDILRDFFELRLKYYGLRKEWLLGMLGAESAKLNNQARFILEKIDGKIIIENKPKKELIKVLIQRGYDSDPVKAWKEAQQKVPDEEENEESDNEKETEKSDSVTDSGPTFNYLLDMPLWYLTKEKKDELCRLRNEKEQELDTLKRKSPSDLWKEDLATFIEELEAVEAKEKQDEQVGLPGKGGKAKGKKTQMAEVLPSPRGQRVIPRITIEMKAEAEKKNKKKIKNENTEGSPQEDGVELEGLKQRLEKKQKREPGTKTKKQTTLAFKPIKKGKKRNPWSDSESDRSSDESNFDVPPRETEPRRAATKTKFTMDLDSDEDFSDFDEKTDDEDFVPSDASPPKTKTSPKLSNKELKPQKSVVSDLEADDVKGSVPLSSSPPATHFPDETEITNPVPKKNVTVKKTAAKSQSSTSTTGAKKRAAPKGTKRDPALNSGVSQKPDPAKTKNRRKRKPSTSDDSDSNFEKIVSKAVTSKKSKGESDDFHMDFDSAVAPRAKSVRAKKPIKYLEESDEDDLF
Data set [7] concerns topIIα phosphorylation (Ser1106). The experiment in a line: TopIIα phosphorylation cell-based ELISA, LoVo. The arrangement: species or system human. To be noted: for maximum inhibitory effect on topIIα phosphorylation: LoVo cells, at either TGI or IC50 concentrations over 6 or 24 hour treatment; for effect on topIIα phosphorylation: LoVo, 6 hours, KA39 TGI and IC50, KA25 TGI 13.8 μΜ, KA26 TGI 100 μΜ. (In general: ELISA stands for enzyme-linked immunosorbent assay.)

The test system is the same in data set [8]. As to the kind of experiment: TopIIα phosphorylation cell-based ELISA, HT-29. Also on record: species or system human. The conditions noted are these: HT-29 cells, at either TGI or IC50 concentrations over 6 or 24 hour treatment.
[9] abbreviates: HT-29, IC50 concentration (KA39 19.5 μM), 24 hours.
[10] abbreviates: HT-29, TGI concentration (KA39 15.9 μM, etoposide 69 μM), 48 hours.

As usually defined, the GI50 is the concentration giving 50% growth inhibition. Consider `COc1cc([C@@H]2c3cc4c(cc3[C@@H](O[C@@H]3O[C@@H]5CO[C@@H](C)O[C@H]5[C@H](O)[C@H]3O)[C@H]3COC(=O)[C@H]23)OCO4)cc(OC)c1O` [Etoposide, reference compound], for which, in the data set on DLD-1 cancer cells [1], the “TGI (total 100% growth inhibition)” value came out at 8 ± 0.5 µM, the GI50 is 1.8 ± 0.39 µM and the IC50 is 27 ± 0.28 µM. Besides, in the data set with HT-29 cancer cells [2], the “TGI (total 100% growth inhibition)” value came to 69 ± 0.9 µM, the GI50 stood at 9.5 ± 0.5 µM and the IC50 is above 100 µM. Moreover, in the data set on LoVo cancer cells, the GI50 came to 14 ± 0.5 µM and the IC50 was above 100 µM. For the same compound, in [3], the IC50 at 48 h was above 100 µM. Also, the concentration for 50% growth inhibition (GI50) in data set [4] came out at 25 ± 0.3 µM. Further, in the data set with DLD-1 cancer cells [5] (48 hours), the “early apoptosis (Q4)” value is listed as 51.12% and the “late apoptosis (Q2)” value was 18.84%. In the data set with DLD-1 cancer cells [5] (72 hours), the “early apoptosis (Q4)” value is listed as 42.01% and the “late apoptosis (Q2)” value is on record as 30.48%. In the data set on HT-29 cancer cells [6] (setting [9]), the “% of cells in G1 phase” value came out at 57.28%, the “% of cells in G2/M phase” value was determined as 5.99%, the “% of cells in S phase” value is 16.50% and the “% of cells in SG (SubG1) phase” value was 20.23%. Besides, in the data set on HT-29 cancer cells [6] (setting [10]), the “% of cells in G1 phase” value came to 26.06%, the “% of cells in G2/M phase” value stood at 4.37%, the “% of cells in S phase” value came out at 13.10% and the “% of cells in SG (SubG1) phase” value was 55.80%. In addition, the “topoisomerase II reaction product on agarose gel” value on topoisomerase II is “linear DNA”.

As for `COc1cc(Cc2nnc3sc(-c4cc([N+](=O)[O-])ccc4[N+](=O)[O-])nn23)c(S(=O)(=O)N(C)C)cc1OC` [KA39, 2-((6-(2,5-Dinitrophenyl)-[1,2,4]Triazolo[3,4-b][1,3,4]Thiadiazol-3-Yl)Methyl)-4,5-Dimethoxy-N,N-Dimethylbenzenesulfonamide], in the data set on DLD-1 cancer cells [1], the “TGI (total 100% growth inhibition)” value worked out at 5 ± 0.76 µM, the GI50 is 3 ± 0.52 µM and the IC50 was 9 ± 0.76 µM. Moreover, in the data set on HT-29 cancer cells [2], the “TGI (total 100% growth inhibition)” value was 15.9 µM and 15.9 ± 0.55 µM; the 50% growth inhibitory concentration (GI50) was 11.5 ± 0.8 µM; the IC50 turned out to be 19.5 ± 0.9 µM. In addition, in the data set with LoVo cancer cells, the GI50 came out at 2.2 ± 0.2 µM and the IC50 is 10.5 ± 0.15 µM. Moreover, the IC50 at 48 h in data set [3] turned out to be 40.5 ± 0.76 µM. For the same compound, in data set [4], the GI50 was found to be 15 ± 0.36 µM; the “Selectivity: GI50, TGI and IC50 values, MRC5 cells versus cancer cell lines” value (“Selectivity: GI50, TGI and IC50 values” below) is reported as 3–5 times. In the data set with DLD-1 cancer cells [5] (48 hours), the “early apoptosis (Q4)” value is 17.35% and the “late apoptosis (Q2)” value stood at 13.12%. Further, in the data set with DLD-1 cancer cells [5] (72 hours), the “early apoptosis (Q4)” value was 20.68% and the “late apoptosis (Q2)” value was found to be 20.96%. Besides, in the data set with HT-29 cancer cells [6] (setting [9]), the “% of cells in G1 phase” value is recorded as 46.64%, the “% of cells in G2/M phase” value is recorded as 3.74%, the “% of cells in S phase” value came out at 21.52% and the “% of cells in SG (SubG1) phase” value was 27.06%. Moreover, in the data set with HT-29 cancer cells [6] (setting [10]), the “% of cells in G1 phase” value turned out to be 40.95%, the “% of cells in G2/M phase” value stood at 9.48%, the “% of cells in S phase” value is 14.66% and the “% of cells in SG (SubG1) phase” value is on record as 33.51%. Further, at topoisomerase II (pHOT1 supercoiled DNA, KA39 0.1, 1.0, 7.5 and 20 μΜ, non-EB gel), the “topoisomerase II reaction product on agarose gel” value is listed as “induced the formation of supercoiled DNA in all concentrations used”. In data set [7], the “maximum inhibitory effect on topIIα phosphorylation” value (“maximum inhibitory effect” below) came out at 60% and the “effect on topIIα phosphorylation” value is on record as “enhanced the phosphorylation status of topIIα”. For the same compound, in data set [8], the “maximum inhibitory effect” value is 76%.

For `COc1cc(Cc2nnc3sc(/C=C/c4ccc(Cl)cc4)nn23)c(S(=O)(=O)N(C)C)cc1OC` [KA26, (E)-2-((6-(4-Chlorostyryl)-[1,2,4]Triazolo[3,4-b][1,3,4]Thiadiazol-3-Yl)Methyl)-4,5-Dimethoxy-N,N-Dimethylbenzenesulfonamide], in the data set with DLD-1 cancer cells [1], the “TGI (total 100% growth inhibition)” value was above 100 µM, the GI50 turned out to be 1.2 ± 0.81 µM and the IC50 is above 100 µM. Further, in the data set on HT-29 cancer cells [2], the “TGI (total 100% growth inhibition)” value was above 100 µM, the 50% growth inhibitory concentration (GI50) is 2 ± 0.76 µM and the IC50 was above 100 µM. Moreover, in the data set on LoVo cancer cells, the 50% growth inhibitory concentration (GI50) came to 15 ± 0.8 µM and the IC50 is above 100 µM. For the same compound, the IC50 at 48 h in data set [3] was above 100 µM. Besides, in data set [4], the GI50 stood at 30 ± 0.9 µM; the “Selectivity: GI50, TGI and IC50 values” value is listed as 3–5 times. For the same compound, in data set [7], the “maximum inhibitory effect” value was determined as 18% and the “effect on topIIα phosphorylation” value is “did not affect the phosphorylation status of topIIα”. Moreover, the “maximum inhibitory effect” value in data set [8] is on record as 50%.

With `COc1cc(Cc2nnc3sc(/C=C/c4ccc(F)cc4)nn23)c(S(=O)(=O)N(C)C)cc1OC` [KA25, (E)-2-((6-(4-Fluorostyryl)-[1,2,4]Triazolo[3,4-b][1,3,4]Thiadiazol-3-Yl)Methyl)-4,5-Dimethoxy-N,N-Dimethylbenzenesulfonamide], in the data set on DLD-1 cancer cells [1], the “TGI (total 100% growth inhibition)” value was determined as 65 ± 0.5 µM, the GI50 worked out at 11.4 ± 0.5 µM and the IC50 is above 100 µM. Moreover, in the data set on HT-29 cancer cells [2], the “TGI (total 100% growth inhibition)” value is above 100 µM, the GI50 turned out to be 1 ± 0.3 µM and the IC50 is above 100 µM. Also, in the data set on LoVo cancer cells, the GI50 was 8 ± 0.76 µM and the IC50 was above 100 µM. In addition, in [3], the IC50 at 48 h was above 100 µM. For the same compound, in data set [4], the GI50 came to 15 ± 0.9 µM; the “Selectivity: GI50, TGI and IC50 values” value was 3–5 times. Also, in data set [7], the “maximum inhibitory effect” value is given as 47% and the “effect on topIIα phosphorylation” value is “less significant inhibition of topIIα phosphorylation”. Also, in data set [8], the “maximum inhibitory effect” value is 33%.
